Structures are written as SMILES. A value given as a limit tells only on which side of the number the result lay.

Among the data in ChEMBL document CHEMBL3046445, “Steroid conjugates: Synthesis and preliminary biological testing of pro-juvenoids” (2010) are ID50 values, retold here.

Test [1] has as its system Pyrrhocoris apterus. Briefly: Inhibition of metamorphosis in freshly molted Pyrrhocoris apterus (red firebug) fourth-instar nymph assessed as compound dose per individual causing reduction in metamorphosis by oral drinking assay. The test is classed as functional. The method, boiled down: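 Drinking assay: compound in acetone was added to distilled water with Tween-80 at 0.025, 0.25, 2.5 and 25 per microlitre. It was offered in cotton-plugged glass vials at the end of the fourth nymphal instar, with the acetone/water/Tween-80 mixture as reference. Ten insects per concentration, three replicates, 25 ± 0.5 °C, 16L:8D, 50 ± 5% RH. Metamorphosis inhibition was scored morphologically after the last ecdysis.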

The subject of test [2] is Pyrrhocoris apterus. Briefly: Inhibition of metamorphosis in freshly molted Pyrrhocoris apterus (red firebug) fifth-instar nymph assessed as compound dose per individual causing reduction in metamorphosis by topical screening test. The test is classed as functional. The method, boiled down:
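Topical application with a Burkhard microapplicator; acetone alone served as the reference treatment. Ten insects per dose, three replicates. Insects were held in Petri dishes at 25 ± 0.5 °C, 16L:8D, 50 ± 5% RH, and checked daily. The degree of metamorphosis inhibition was scored morphologically after the next molt. ID-50 per individual was computed from linear regression tested by ANOVA.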

As to `CCOC(=O)NCCOc1ccc(C[C@@H]2CCCC[C@@H]2OC(=O)CC[C@@H](C)[C@H]2CC[C@H]3[C@@H]4[C@H](OC=O)C[C@@H]5C[C@H](OC=O)CC[C@]5(C)[C@H]4C[C@H](OC=O)[C@]23C)cc1`, the ID50 was found to be 0.051 µg in test [1] and 0.094 µg in test [2].

On to `CCOC(=O)NCCOc1ccc(C[C@H]2CCCC[C@@H]2OC(=O)CCC(=O)O[C@H]2CC[C@@]3(C)C(=CC[C@H]4[C@@H]5CC[C@H]([C@H](C)/C=C/[C@@H](CC)C(C)C)[C@@]5(C)CC[C@@H]43)C2)cc1`, for which the values for the ID50 in test [1] and in test [2] were more than 25 µg and more than 5 µg, respectively.

As for `CCOC(=O)NCCOc1ccc(C[C@H]2CCCC[C@@H]2O)cc1` (relative stereo), the ID50 in test [1] came out at 0.5 µg; in test [2] it was 0.71 µg.

As for `CC(COc1ccc(Oc2ccccc2)cc1)Oc1ccccn1` (configuration not stated) [PYRIPROXYFEN], the ID50 in test [1] was determined as 25 µg; in test [2], 2.3 µg.

With `CCOC(=O)NCCOc1ccc(C[C@@H]2CCCC[C@@H]2OC(=O)CC[C@@H](C)[C@H]2CC[C@H]3[C@@H]4[C@H](OC=O)C[C@@H]5C[C@H](O)CC[C@]5(C)[C@H]4C[C@H](OC=O)[C@]23C)cc1`, the ID50 turned out to be 0.423 µg in test [1] and 0.062 µg in test [2].

For `CCOC(=O)NCCOc1ccc(C[C@@H]2CCCC[C@@H]2OC(=O)CCC(=O)O[C@H]2CC[C@@]3(C)C(=CC[C@H]4[C@@H]5CC[C@H]([C@H](C)/C=C/[C@@H](CC)C(C)C)[C@@]5(C)CC[C@@H]43)C2)cc1`, the figures for the ID50 in test [1] and in test [2] were 4.989 µg and 0.0185 µg, respectively.

On to `COC(C)(C)CCC[C@H](C)C/C=C/C(C)=C/C(=O)OC(C)C` [METHOPRENE], for which the ID50 in test [1] worked out at 0.41 µg; in test [2], 0.01 µg.

For `CCOC(=O)NCCOc1ccc(C[C@H]2CCCC[C@@H]2OC(=O)CC[C@@H](C)[C@H]2CC[C@H]3[C@@H]4[C@H](OC=O)C[C@@H]5C[C@H](OC=O)CC[C@]5(C)[C@H]4C[C@H](OC=O)[C@]23C)cc1`, the ID50 was found to be 6.153 µg in test [1] and 1.775 µg in test [2].

As to `CCOC(=O)NCCOc1ccc(Oc2ccccc2)cc1` [PHENOXYCARB], the values for the ID50 in test [1] and in test [2] were 0.2 µg and 0.09 µg, respectively.

For `CCOC(=O)NCCOc1ccc(C[C@H]2CCCC[C@@H]2OC(=O)CC[C@@H](C)[C@H]2CC[C@H]3[C@@H]4[C@H](OC=O)C[C@@H]5C[C@H](O)CC[C@]5(C)[C@H]4C[C@H](OC=O)[C@]23C)cc1`, the ID50 in test [1] was more than 25 µg; in test [2] it was more than 5 µg.

As for `CCOC(=O)NCCOc1ccc(C[C@@H]2CCCC[C@@H]2O)cc1` (relative stereo), the ID50 in test [1] came out at 0.0012 µg; in test [2], 0.001 µg.
